Data: ChEMBL document CHEMBL4622881, “Design, synthesis and biological evaluation of novel pyrrolo[2,3-d]pyrimidine as tumor-targeting agents with selectivity for tumor uptake by high affinity folate receptors over the reduced folate carrier” (Bioorg Med Chem, 2020)

How the values were obtained:
[1] = Inhibition of GARFTase in Chinese Hamster MTXRII-OuaR2-4/RFC/FRalpha/PCFT-null R2 cells assessed as reduction in cell growth after 96 hrs by Cell-Titer Blue assay; type: cell-based; conditions: Cricetulus griseus, R2, 96 h
[2] = Inhibition of GARFTase in Chinese Hamster RT16 cells expressing human FRalpha assessed as reduction in cell growth after 96 hrs by Cell-Titer Blue assay; type: cell-based; conditions: Cricetulus griseus, RT16, 96 h
[3] = Inhibition of GARFTase in Chinese Hamster PC43-10 cells expressing human RFC assessed as reduction in cell growth after 96 hrs by Cell-Titer Blue assay; conditions: Cricetulus griseus, PC43-10, 96 h
Procedure, shortened: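 PC43-10 (RFC) or R2/PCFT4 (PCFT) CHO, grown in α-MEM + 10% bovine calf serum + G418 (1 mg/mL). ~2000 cells/well exposed to 0–1000 nM drug in folate-free RPMI 1640 with 10% dialyzed FBS and 25 nM leucovorin for 96 h. Viability by Cell-Titer Blue fluorescence; IC50 as 50% growth inhibition relative to drug-free cells; mean of 5–16 experiments.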

[4] = Inhibition of GARFTase in Chinese Hamster D4 cells expressing human FRbeta assessed as reduction in cell growth after 96 hrs by Cell-Titer Blue assay; type: cell-based; conditions: Cricetulus griseus
[5] = Inhibition of GARFTase in Chinese Hamster MTXRII-OuaR2-4 R2 cells expressing human PCFT assessed as reduction in cell growth after 96 hrs by Cell-Titer Blue assay; type: cell-based; conditions: Cricetulus griseus, R2, 96 h
Cricetulus griseus [6] = organism: Cricetulus griseus; assay: Potency index, ratio of (2S)-2-[[4-[4-(2-amino-4-oxo-3,7-dihydropyrrolo[2,3-d]pyrimidin-6-yl)butyl]benzoyl]amino]pentanedioic acid IC50 to compound IC50 for GARFTase in Chinese Hamster D4 cells expressing human FRbeta assessed as reduction in cell growth after 96 hrs by Cell-Titer Blue assay; type: cell-based
Procedure, shortened: (§1)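 CHO sublines from transporter-null R2 cells, expressing human FRβ (D4) or FRα (RT16), were kept in α-MEM with 10% calf serum and G418 (1 mg/mL). They were then moved to folate-free RPMI 1640 with 10% dialyzed FBS for 3 days. ~2000 cells/well were exposed to 0–1000 nM drug with 2 nM leucovorin for 96 h, ± 200 nM folic acid, and read by Cell-Titer Blue fluorescence. IC50 is 50% growth loss versus untreated cells; index is reference IC50 over compound IC50.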

Cricetulus griseus [7] = organism: Cricetulus griseus; assay: Potency index, ratio of (2S)-2-[[4-[4-(2-amino-4-oxo-3,7-dihydropyrrolo[2,3-d]pyrimidin-6-yl)butyl]benzoyl]amino]pentanedioic acid IC50 to compound IC50 for GARFTase in Chinese Hamster RT16 cells expressing human FRalpha assessed as reduction in cell growth after 96 hrs by Cell-Titer Blue assay; type: cell-based; procedure, shortened: as §1
[8] = target: T1, Trifunctional purine biosynthetic protein adenosine-3 (Homo sapiens) (UniProt P22102); assay: Potency index, ratio of (2S)-2-[[4-[4-(2-amino-4-oxo-3,7-dihydropyrrolo[2,3-d]pyrimidin-6-yl)butyl]benzoyl]amino]pentanedioic acid IC50 to compound IC50 for GARFTase in human KB cells assessed as reduction in cell growth after 96 hrs by Cell-Titer Blue assay; type: cell-based
T1 sequence (whole entry): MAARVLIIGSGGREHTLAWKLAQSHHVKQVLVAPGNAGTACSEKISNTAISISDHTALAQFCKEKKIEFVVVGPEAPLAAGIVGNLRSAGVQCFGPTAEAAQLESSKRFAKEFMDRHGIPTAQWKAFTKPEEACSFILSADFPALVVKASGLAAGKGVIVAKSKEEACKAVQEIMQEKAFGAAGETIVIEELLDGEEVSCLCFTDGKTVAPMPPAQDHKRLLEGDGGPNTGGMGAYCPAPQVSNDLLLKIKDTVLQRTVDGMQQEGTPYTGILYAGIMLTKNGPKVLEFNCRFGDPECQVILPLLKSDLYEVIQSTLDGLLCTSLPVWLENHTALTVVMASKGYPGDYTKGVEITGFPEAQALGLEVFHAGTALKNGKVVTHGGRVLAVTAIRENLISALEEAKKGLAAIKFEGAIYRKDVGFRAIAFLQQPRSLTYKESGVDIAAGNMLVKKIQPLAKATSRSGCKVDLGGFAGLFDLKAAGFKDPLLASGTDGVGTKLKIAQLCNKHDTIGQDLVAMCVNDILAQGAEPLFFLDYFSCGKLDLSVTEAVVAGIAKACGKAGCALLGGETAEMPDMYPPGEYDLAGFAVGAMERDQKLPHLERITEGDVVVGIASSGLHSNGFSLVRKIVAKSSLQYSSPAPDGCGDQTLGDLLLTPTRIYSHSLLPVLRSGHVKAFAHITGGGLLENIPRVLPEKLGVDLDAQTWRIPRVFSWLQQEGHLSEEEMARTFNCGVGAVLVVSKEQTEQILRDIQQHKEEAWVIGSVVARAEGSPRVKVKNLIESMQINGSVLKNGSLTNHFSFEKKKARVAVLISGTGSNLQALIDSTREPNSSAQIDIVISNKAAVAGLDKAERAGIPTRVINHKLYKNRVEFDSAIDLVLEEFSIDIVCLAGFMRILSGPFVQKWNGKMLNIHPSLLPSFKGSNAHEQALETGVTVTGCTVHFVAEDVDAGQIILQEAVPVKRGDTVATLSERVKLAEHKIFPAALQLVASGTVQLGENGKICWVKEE
Procedure, shortened: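 KB human carcinoma cells, which express RFC, FRα and PCFT, were maintained in folate-free RPMI with 10% FBS. ~2000 cells/well were exposed to 0–1000 nM drug in folate-free RPMI 1640 with 10% dialyzed FBS and 2 nM leucovorin for 96 h, ± 200 nM folic acid. Viability was read by Cell-Titer Blue fluorescence. IC50 is 50% growth loss versus untreated cells; index is reference IC50 over compound IC50.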

SMILES | IC50 [1] | IC50 [2] | IC50 [3] | IC50 [4] | IC50 [5] | Ratio IC50 (Cricetulus griseus [6]) | Ratio IC50 (Cricetulus griseus [7]) | Ratio IC50 [8]
CC(=O)N(CCCc1cc2c(=O)[nH]c(N)nc2[nH]1)c1ccc(C(=O)N[C@@H](CCC(=O)O)C(=O)O)cc1 | > 1000 nM | 57.2 nM | > 1000 nM | 12.8 nM | > 1000 nM |  |  | 
Nc1nc2[nH]c(CCNc3ccc(C(=O)N[C@@H](CCC(=O)O)C(=O)O)cc3)cc2c(=O)[nH]1 | > 1000 nM | 3.04 nM | 510 nM | 0.62 nM | 87.4 nM |  |  | 
Nc1nc2[nH]c(CCCN(C(=O)C(F)(F)F)c3ccc(C(=O)N[C@@H](CCC(=O)O)C(=O)O)cc3)cc2c(=O)[nH]1 | > 1000 nM | 5.78 nM | > 1000 nM | 3.87 nM | 487 nM | 3 |  | 
Nc1nc2[nH]c(CCCSc3ccc(C(=O)N[C@@H](CCC(=O)O)C(=O)O)cc3)cc2c(=O)[nH]1 | > 1000 nM | 2.56 nM | > 1000 nM | 0.6 nM | 593 nM | 16 | 2 | 6
Nc1nc2[nH]c(CCCN(C=O)c3ccc(C(=O)N[C@@H](CCC(=O)O)C(=O)O)cc3)cc2c(=O)[nH]1 | > 1000 nM | 35.6 nM | > 1000 nM | 0.61 nM | 893 nM | 16 |  | 
Nc1nc2[nH]c(CCCc3ccc(C(=O)N[C@@H](CCC(=O)O)C(=O)O)cc3)cc2c(=O)[nH]1 | > 1000 nM |  | 649 nM |  |  |  |  | 
Nc1nc2[nH]c(CCCOc3ccc(C(=O)N[C@@H](CCC(=O)O)C(=O)O)cc3)cc2c(=O)[nH]1 | > 1000 nM | 4.6 nM | > 1000 nM | 5.6 nM | > 1000 nM | 2 |  | 
Nc1nc2[nH]c(CCCNc3ccc(C(=O)N[C@@H](CCC(=O)O)C(=O)O)cc3)cc2c(=O)[nH]1 | 697 nM | 1.76 nM | 670 nM | 1.51 nM | 235 nM | 6 | 3 | 2
Nc1nc2[nH]c(CCCCc3ccc(C(=O)N[C@@H](CCC(=O)O)C(=O)O)cc3)cc2c(=O)[nH]1 | > 1000 nM |  | > 1000 nM |  |  |  |  | 
